According to article PMC5970367 (Chembiochem : a European journal of chemical biology, 2017):

Experiments:
[1] = tested on: 5′-fluorescein labeled HCV SLIIb; experiment: Reaction kinetics via fluorescence; assay type: biochemical, hepatitis C virus; conditions: pseudo Michaelis-Menten, catalytic efficiency
Procedure, shortened: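 Copper–peptide complexes were formed at 1.1:1 peptide:Cu. Each complex was added to 333 nM 5′-fluorescein-SLIIb with 1 mM ascorbic acid and 1 mM H2O2 in 20 mM HEPES (pH 7.4, 100 mM NaCl) at 25 °C. Fluorescence loss was followed at ex 491/em 518 nm and converted to RNA concentration by a calibration curve. Initial velocities were plotted against catalyst concentration and fit to Michaelis–Menten to give KM and kcat. Values are the mean of ≥3 trials.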

[2] = tested on: fluorescein-labeled IRES SLIIb; experiment: Time-dependent MALDI-TOF mass spectrometry of SLIIb cleavage; assay type: biochemical, hepatitis C virus; conditions: for Initial Rate (%Overhang/min), 2′, 3′-cPO4: overhang 2′,3′-cyclic phosphates; for Initial Rate (%Overhang/min), 2′, 3′-cPO4 / Initial Rate (%Overhang/min), 3′-AL / Initial Rate (%Overhang/min), 3′-OH / Initial Rate (%Overhang/min), 3′-PO4 / Initial Rate (%Overhang/min), 3′-PGA / Initial Rate (%Overhang/min), 3′-PG / Initial Rate (%Overhang/min), 5′-AL / Initial Rate (%Overhang/min), 5′-GemDiol / Initial Rate (%Overhang/min), 5′-OH / Initial Rate (%Overhang/min), 5′-PO4 / Initial Rate (%Overhang/min), 5′-PPA: MALDI-TOF time dependence; for Initial Rate (%Overhang/min), 3′-AL: overhang 3′-aldehyde; for Initial Rate (%Overhang/min), 3′-OH: overhang 3′-hydroxyl; for Initial Rate (%Overhang/min), 3′-PO4: overhang 3′-phosphates; for Initial Rate (%Overhang/min), 3′-PGA: overhang 3′-phosphoglycaldehyde; for Initial Rate (%Overhang/min), 3′-PG: overhang 3′-phosphoglycolate; for Initial Rate (%Overhang/min), 5′-AL: overhang 5′-aldehyde; for Initial Rate (%Overhang/min), 5′-GemDiol: overhang 5′-geminal diol; for Initial Rate (%Overhang/min), 5′-OH: overhang 5′-hydroxyl; for Initial Rate (%Overhang/min), 5′-PO4: overhang 5′-phosphate; for Initial Rate (%Overhang/min), 5′-PPA: overhang 5′-phosphopropenal; for Relative Initial Rate (Normalized Intensity/min × 1000), position A6 / Relative Initial Rate (Normalized Intensity/min × 1000), position A15 / Relative Initial Rate (Normalized Intensity/min × 1000), position A19 / Relative Initial Rate (Normalized Intensity/min × 1000), position A27 / Relative Initial Rate (Normalized Intensity/min × 1000), position A30 / Relative Initial Rate (Normalized Intensity/min × 1000), position C10 / Relative Initial Rate (Normalized Intensity/min × 1000), position C33 / Relative Initial Rate (Normalized Intensity/min × 1000), position G5 / Relative Initial Rate (Normalized Intensity/min × 1000), position G9 / Relative Initial Rate (Normalized Intensity/min × 1000), position G11 / Relative Initial Rate (Normalized Intensity/min × 1000), position G28 / Relative Initial Rate (Normalized Intensity/min × 1000), position U12 / Relative Initial Rate (Normalized Intensity/min × 1000), position U14 / Relative Initial Rate (Normalized Intensity/min × 1000), position U25 / Relative Initial Rate (Normalized Intensity/min × 1000), position U26 / Relative Initial Rate (Normalized Intensity/min × 1000), position U29 / Relative Initial Rate (Normalized Intensity/min × 1000), position U31: 10 μM SLIIb, 10 μM copper-peptide
Procedure, shortened: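 Reactions contained 10 μM Fl-SLIIb, 10 μM Cu–peptide, 1 mM ascorbate and 1 mM H2O2, and were sampled at 2–180 min. They were quenched on ice, C18-desalted, and analysed by negative-ion reflectron MALDI-TOF (HPA/ammonium citrate matrix, ≥1000 shots). Peaks with m/z >1500 and S/N >5 were assigned against expected product masses. Products were summed per overhang type and expressed as a fraction at each time point. Initial rate was taken from the linear region (first ~40 min).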

Substance	kcat/KM [1] [M⁻¹ s⁻¹]	Initial Rate (%Overhang/min), 2′, 3′-cPO4 [2] [%Overhang/min]	Initial Rate (%Overhang/min), 3′-AL [2] [%Overhang/min]	Initial Rate (%Overhang/min), 3′-OH [2] [%Overhang/min]	Initial Rate (%Overhang/min), 3′-PO4 [2] [%Overhang/min]	Initial Rate (%Overhang/min), 3′-PGA [2] [%Overhang/min]	Initial Rate (%Overhang/min), 3′-PG [2] [%Overhang/min]	Initial Rate (%Overhang/min), 5′-AL [2] [%Overhang/min]	Initial Rate (%Overhang/min), 5′-GemDiol [2] [%Overhang/min]	Initial Rate (%Overhang/min), 5′-OH [2] [%Overhang/min]	Initial Rate (%Overhang/min), 5′-PO4 [2] [%Overhang/min]	Initial Rate (%Overhang/min), 5′-PPA [2] [%Overhang/min]	Relative Initial Rate (Normalized Intensity/min × 1000), position A6 [2]	Relative Initial Rate (Normalized Intensity/min × 1000), position A15 [2]	Relative Initial Rate (Normalized Intensity/min × 1000), position A19 [2]	Relative Initial Rate (Normalized Intensity/min × 1000), position A27 [2]	Relative Initial Rate (Normalized Intensity/min × 1000), position A30 [2]	Relative Initial Rate (Normalized Intensity/min × 1000), position C10 [2]	Relative Initial Rate (Normalized Intensity/min × 1000), position C33 [2]	Relative Initial Rate (Normalized Intensity/min × 1000), position G5 [2]	other results
GGHYRFK-Cu [3-Cu]	23.3	0.7 ± 0.3	0.8 ± 0.1	1.1 ± 0.5	0.4 ± 0.1	0.3 ± 0.1	0.2 ± 0.1	0.7 ± 0.1	0.3 ± 0.1	2.0 ± 0.6	0.4 ± 0.1	0.3 ± 0.1	- ^a	- ^a	- ^a	- ^a	- ^a	- ^a	- ^a	- ^a	Relative Initial Rate (Normalized Intensity/min × 1000), position G9 [2]: 1.4 ± 0.3 Normalized Intensity/min × 1000; Relative Initial Rate (Normalized Intensity/min × 1000), position G11 [2]: - ^a; Relative Initial Rate (Normalized Intensity/min × 1000), position G28 [2]: 1.0 ± 0.5 Normalized Intensity/min × 1000; Relative Initial Rate (Normalized Intensity/min × 1000), position U12 [2]: 1.2 ± 0.7 Normalized Intensity/min × 1000; Relative Initial Rate (Normalized Intensity/min × 1000), position U14 [2]: 1.2 ± 0.1 Normalized Intensity/min × 1000; Relative Initial Rate (Normalized Intensity/min × 1000), position U25 [2]: - ^a; Relative Initial Rate (Normalized Intensity/min × 1000), position U26 [2]: - ^a; Relative Initial Rate (Normalized Intensity/min × 1000), position U29 [2]: - ^a; Relative Initial Rate (Normalized Intensity/min × 1000), position U31 [2]: - ^a
GGHYAFK-Cu [5-Cu]	300	0.2 ± 0.1	0.2 ± 0.1	1.2 ± 0.1	0.8 ± 0.1	0.1 ± 0.1	0.1 ± 0.1	1.0 ± 0.2	0.5 ± 0.1	0.6 ± 0.1	1.5 ± 0.6	0.2 ± 0.1	- ^a	- ^a	1.0 ± 0.7 Normalized Intensity/min × 1000	1.1 ± 0.3 Normalized Intensity/min × 1000	- ^a	1.0 ± 0.2 Normalized Intensity/min × 1000	<1 Normalized Intensity/min × 1000	<1 Normalized Intensity/min × 1000	Relative Initial Rate (Normalized Intensity/min × 1000), position G9 [2]: - ^a; Relative Initial Rate (Normalized Intensity/min × 1000), position G11 [2]: - ^a; Relative Initial Rate (Normalized Intensity/min × 1000), position G28 [2]: - ^a; Relative Initial Rate (Normalized Intensity/min × 1000), position U12 [2]: <1 Normalized Intensity/min × 1000; Relative Initial Rate (Normalized Intensity/min × 1000), position U14 [2]: - ^a; Relative Initial Rate (Normalized Intensity/min × 1000), position U25 [2]: 3.1 ± 0.6 Normalized Intensity/min × 1000; Relative Initial Rate (Normalized Intensity/min × 1000), position U26 [2]: - ^a; Relative Initial Rate (Normalized Intensity/min × 1000), position U29 [2]: - ^a; Relative Initial Rate (Normalized Intensity/min × 1000), position U31 [2]: - ^a
GGHFRFK-Cu [12-Cu]	167	–	–	–	–	–	–	–	–	–	–	–	–	–	–	–	–	–	–	–	–
GGHDRFK-Cu [9-Cu]	550	–	–	–	–	–	–	–	–	–	–	–	–	–	–	–	–	–	–	–	–
GGHNRFK-Cu [10-Cu]	67	–	–	–	–	–	–	–	–	–	–	–	–	–	–	–	–	–	–	–	–
GGHARFK-Cu [4-Cu]	633	0.5 ± 0.1	0.5 ± 0.1	1.2 ± 0.4	0.1 ± 0.1	1.1 ± 0.4	1.5 ± 0.4	0.2 ± 0.1	0.8 ± 0.1	1.1 ± 0.4	0.4 ± 0.1	1.4 ± 0.3	- ^a	14.2 ± 4.6 Normalized Intensity/min × 1000	2.9 ± 1.4 Normalized Intensity/min × 1000	2.1 ± 0.3 Normalized Intensity/min × 1000	<1 Normalized Intensity/min × 1000	- ^a	- ^a	- ^a	Relative Initial Rate (Normalized Intensity/min × 1000), position G9 [2]: 2.0 ± 0.5 Normalized Intensity/min × 1000; Relative Initial Rate (Normalized Intensity/min × 1000), position G11 [2]: - ^a; Relative Initial Rate (Normalized Intensity/min × 1000), position G28 [2]: - ^a; Relative Initial Rate (Normalized Intensity/min × 1000), position U12 [2]: - ^a; Relative Initial Rate (Normalized Intensity/min × 1000), position U14 [2]: - ^a; Relative Initial Rate (Normalized Intensity/min × 1000), position U25 [2]: - ^a; Relative Initial Rate (Normalized Intensity/min × 1000), position U26 [2]: 1.9 ± 0.4 Normalized Intensity/min × 1000; Relative Initial Rate (Normalized Intensity/min × 1000), position U29 [2]: - ^a; Relative Initial Rate (Normalized Intensity/min × 1000), position U31 [2]: 1.4 ± 0.4 Normalized Intensity/min × 1000
